Holding throughout (type): cell-based
Assay [1] is described as follows: Inhibitory concentration of compound required for exhibiting cytotoxic effect on human A2780 cells. The method in brief: (§1)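 Human ovarian carcinoma A2780 cells and the drug-resistant A2780/AD10 subline were exposed to compounds for three days. Growth was read by MTT cell proliferation assay. IC50 values are means ± standard error of at least four independent experiments. Compounds were scored not active when there was no activity below 50 µM.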

A short description of assay [2]: Inhibitory concentration measured in term of cytotoxicity against human A2780/AD10 cells. The conditions noted are these: A2780 ADR. The procedure, abridged:
as §1

Assay [3] can be described thus: Inhibitory concentration of compound required for exhibiting cytotoxic effect on human A2780 cells; na = not active below 50 uM. The method in brief:
as §1

The nature of assay [4]: Inhibitory concentration measured in term of cytotoxicity against human A2780/AD10 cells; na = not active below 50 uM. The conditions noted are these: a2780 adr. The method in brief:
as §1

A short description of assay [5]: Inhibitory concentration of compound required for exhibiting cytotoxic effect on human A2780 cells; no. of experiment=4. The method in brief:
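Human ovarian carcinoma A2780 cells exposed to drugs for three days. Growth was read by MTT (3-(4,5-dimethylthiazol-2-yl)-2,5-diphenyltetrazolium bromide) cell proliferation assay and IC50 determined. Values are means ± standard error of at least four independent experiments.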

Molecules are shown by their SMILES. pIC50: −log10 of the molar value.

On to `C=C1CCC[C@@H]2CC=C[C@@H](C/C=C\C(=O)O[C@H](CO)C[C@@H]3O[C@H]3[C@@H](O)C1)O2`, for which the values for the negative-log IC50 (pIC50) in assay [1] and in assay [2] were 4.40 and 4.36, respectively.

Regarding `C=C1CCC[C@@H]2CC=C[C@@H](C/C=C\C(=O)O[C@H]([C@@H](O)/C=C/c3csc(C)n3)C[C@@H]3O[C@H]3[C@@H](O)C1)O2`, the IC50 entry in assay [3] and in assay [4] was “Not Active” in each case.

In the case of `C=C1CCC[C@@H]2CC=C[C@@H](C/C=C\C(=O)O[C@H]([C@@H](O)/C=C/[C@@H]3CC(C)=CCO3)C[C@@H]3O[C@H]3[C@@H](O)C1)O2`, the values for the pIC50 in assay [1] and in assay [2] were 7.30 and 7.13, respectively.

For `C=C1CCC[C@@H]2CC=C[C@@H](C/C=C\C(=O)O[C@H]([C@@H](O)/C=C/C3CCCCC3)C/C=C/[C@@H](O)C1)O2`, the IC50 result in assay [3] and in assay [4] was “Not Active” throughout.

As to `C=C1CCC[C@@H]2CC=C[C@@H](C/C=C\C(=O)O[C@H]([C@@H](O)/C=C/C3CCCCC3)C[C@@H]3O[C@H]3[C@@H](O)C1)O2`, the results for the pIC50 in assay [1] and in assay [2] were 5.05 and 5.08, respectively.

Regarding `C=C1CCC[C@@H]2CC=C[C@@H](C/C=C\C(=O)O[C@H](CO)C/C=C/[C@@H](O)C1)O2`, the IC50 result in assay [3] and in assay [4] was “Not Active” each time.

Consider `C=C1CCC[C@@H]2CC=C[C@@H](C/C=C\C(=O)O[C@H]([C@@H](O)/C=C/[C@@H]3CC(C)=CCO3)C/C=C/[C@@H](O)C1)O2`, for which the pIC50 in assay [1] was 6.37; in assay [2] it was 5.96.

For `C=C1CCC[C@@H]2CC=C[C@@H](C/C=C\C(=O)O[C@H]([C@@H](O)/C=C/c3csc(C)n3)C/C=C/[C@@H](O)C1)O2`, the IC50 result in assay [3] and in assay [4] was “Not Active” in each case.

For `C=C/C=C\[C@H](C)[C@H](OC(N)=O)[C@@H](C)[C@H](O)[C@@H](C)C/C(C)=C\[C@H](C)[C@@H](O)[C@@H](C)/C=C\[C@@H](O)C[C@@H]1OC(=O)[C@H](C)[C@@H](O)[C@H]1C` [DISERMOLIDE], the pIC50 in assay [5] was 8.00; in assay [2] it was 7.00.

As for `C=C1C[C@H](C)C[C@@H]2CC=C[C@@H](C/C=C\C(=O)O[C@H]([C@@H](O)/C=C/[C@@H]3CC(C)=CCO3)C[C@@H]3O[C@H]3[C@@H](O)C1)O2` [FIJIANOLIDE B], the pIC50 in assay [1] is 8.47; in assay [2], 8.12.

With `CC(=O)O[C@H]1C(=O)[C@@]2(C)[C@H]([C@H](OC(=O)c3ccccc3)[C@]3(O)C[C@H](OC(=O)[C@H](O)[C@@H](NC(=O)c4ccccc4)c4ccccc4)C(C)=C1C3(C)C)[C@]1(OC(C)=O)CO[C@@H]1C[C@@H]2O` [PACLITAXEL], the values for the pIC50 in assay [5] and in assay [2] were 8.96 and 5.82, respectively.

The pIC50 is −log10 of the IC50, conventionally taken in molar units.

The record behind these values is ChEMBL document CHEMBL1144374, “Design, synthesis and biological evaluation of novel, simplified analogues of laulimalide: modification of the side chain” (Bioorg Med Chem Lett, 2005).
